This note sets out measurements from ChEMBL document CHEMBL3392986, “Hydroxamic acids block replication of hepatitis C virus” (J Med Chem, 2015).

Series [1] addresses T1, Histone deacetylase 11 (Homo sapiens) (UniProt Q96DB2).
T1 sequence (whole entry): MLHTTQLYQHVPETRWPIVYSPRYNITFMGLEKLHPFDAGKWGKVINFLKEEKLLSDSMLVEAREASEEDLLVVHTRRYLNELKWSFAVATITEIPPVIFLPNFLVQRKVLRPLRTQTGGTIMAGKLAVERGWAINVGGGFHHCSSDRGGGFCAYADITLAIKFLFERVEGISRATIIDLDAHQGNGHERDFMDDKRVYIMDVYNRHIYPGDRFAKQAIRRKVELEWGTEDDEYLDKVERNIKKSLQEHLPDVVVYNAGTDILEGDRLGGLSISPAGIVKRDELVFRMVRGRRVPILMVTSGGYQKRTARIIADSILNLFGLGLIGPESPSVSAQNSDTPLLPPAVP
Nature of the series: Inhibition of N-terminal GST-tagged human HDAC11 expressed in baculovirus expression system assessed as inhibition of fluorophore 7-amino-4-methylcoumarin release by fluorescence assay.

For series [2], the target named is Hepatitis C virus serine protease, NS3/NS4A (Hepatitis C virus) (UniProt D2K2A8+A3EZI9). Nature of the series: Inhibition of HCV NS3/4A protease. Particulars: Hepacivirus hominis.
Series [3] addresses T2, Protein deacetylase HDAC6 (Homo sapiens) (UniProt Q9UBN7).
T2 sequence (whole entry): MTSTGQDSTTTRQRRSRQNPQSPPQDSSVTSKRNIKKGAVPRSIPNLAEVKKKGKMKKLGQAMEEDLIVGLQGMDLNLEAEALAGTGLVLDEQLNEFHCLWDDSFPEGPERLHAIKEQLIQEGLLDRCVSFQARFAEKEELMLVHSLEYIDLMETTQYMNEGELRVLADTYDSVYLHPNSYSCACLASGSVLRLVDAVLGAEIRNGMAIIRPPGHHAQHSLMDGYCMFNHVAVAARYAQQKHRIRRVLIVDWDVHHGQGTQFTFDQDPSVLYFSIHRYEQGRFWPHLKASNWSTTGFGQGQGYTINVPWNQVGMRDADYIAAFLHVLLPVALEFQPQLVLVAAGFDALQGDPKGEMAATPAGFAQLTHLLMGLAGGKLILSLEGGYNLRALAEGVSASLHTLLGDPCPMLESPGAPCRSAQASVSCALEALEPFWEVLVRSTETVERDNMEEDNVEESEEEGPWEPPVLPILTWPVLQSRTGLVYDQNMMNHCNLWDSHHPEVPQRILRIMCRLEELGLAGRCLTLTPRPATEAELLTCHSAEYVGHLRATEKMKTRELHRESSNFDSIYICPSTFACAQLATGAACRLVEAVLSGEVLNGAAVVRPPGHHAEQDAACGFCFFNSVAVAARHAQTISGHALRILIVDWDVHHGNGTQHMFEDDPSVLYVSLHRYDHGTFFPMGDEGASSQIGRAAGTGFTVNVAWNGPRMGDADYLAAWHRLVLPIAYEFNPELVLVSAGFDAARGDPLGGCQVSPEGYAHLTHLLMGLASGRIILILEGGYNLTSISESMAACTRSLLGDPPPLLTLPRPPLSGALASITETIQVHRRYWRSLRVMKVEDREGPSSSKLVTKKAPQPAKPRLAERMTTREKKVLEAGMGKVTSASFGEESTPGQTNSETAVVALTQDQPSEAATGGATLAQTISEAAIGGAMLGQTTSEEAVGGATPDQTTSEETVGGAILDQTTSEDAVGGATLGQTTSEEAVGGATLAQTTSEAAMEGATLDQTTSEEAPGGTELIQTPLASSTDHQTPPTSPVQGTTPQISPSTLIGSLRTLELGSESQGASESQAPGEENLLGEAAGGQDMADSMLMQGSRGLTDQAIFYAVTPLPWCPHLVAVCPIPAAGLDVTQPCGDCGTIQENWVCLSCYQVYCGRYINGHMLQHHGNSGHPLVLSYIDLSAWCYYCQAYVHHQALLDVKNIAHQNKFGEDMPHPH
Nature of the series: Inhibition of full length N-terminal GST-tagged human HDAC6 expressed in baculovirus expression system assessed as inhibition of fluorophore 7-amino-4-methylcoumarin release by fluorescence assay.

Series [4] deals with Histone deacetylase 2 (Homo sapiens) (UniProt Q92769). Description: Inhibition of full length C-terminal His-tagged human HDAC2 expressed in baculovirus expression system assessed as inhibition of fluorophore 7-amino-4-methylcoumarin release by fluorescence assay.
In series [5] the test system is Hepatitis C virus. Nature of the series: Antiviral activity against HCV genotype 1b infected in human Huh7 cells assessed as reduction in viral RNA level at 2 uM after 3 days by RT-qPCR. Type of series: functional, Hepacivirus hominis, Huh-7. Also noted: scale not given: the % may be the effect or the level left. The procedure, abridged: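 Replicon-bearing Huh7 cells, 6 X 10^3 per well, exposed to compound in DMSO or DMSO alone for three days at 37 °C/5% CO2. Replicon RNA quantified by TaqMan Cells-to-CT RT-qPCR with NS5B primers/probe, using GAPDH in parallel wells as reference. Level relative to DMSO-treated cells calculated as 2-∆∆CT. Triplicate wells.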

Series [6] in a line: Therapeutic index, ratio of CC50 for human HuH7 cells to EC50 for HCV genotype 1b infected in human Huh7 cells. The settings on record: HuH7 cells.
The subject of series [7] is Hepatitis C virus. Nature of the series: Antiviral activity against HCV genotype 1b infected in human Huh7 cells after 3 days by luciferase reporter gene assay. Type of series: functional, cell-based, Hepacivirus hominis. The settings on record: Huh-7, 72 h. Background: In a reporter assay the amount or activity of a reporter protein is the signal.
In series [8] the target is Macrophage metalloelastase (Homo sapiens) (UniProt P39900). Nature of the series: Inhibition of human recombinant MMP12 catalytic domain (99 to 271 aa) expressed in Escherichia coli.
Series [9] in a line: Cytotoxicity against human HuH7 cells assessed as inhibition of cell viability after 3 days by CellTiter 96 assay.

The source made the active and inactive calls. The rule behind the calls is not given here.

Chain of Histone deacetylase 2 (Homo sapiens) (Q92769 whole entry): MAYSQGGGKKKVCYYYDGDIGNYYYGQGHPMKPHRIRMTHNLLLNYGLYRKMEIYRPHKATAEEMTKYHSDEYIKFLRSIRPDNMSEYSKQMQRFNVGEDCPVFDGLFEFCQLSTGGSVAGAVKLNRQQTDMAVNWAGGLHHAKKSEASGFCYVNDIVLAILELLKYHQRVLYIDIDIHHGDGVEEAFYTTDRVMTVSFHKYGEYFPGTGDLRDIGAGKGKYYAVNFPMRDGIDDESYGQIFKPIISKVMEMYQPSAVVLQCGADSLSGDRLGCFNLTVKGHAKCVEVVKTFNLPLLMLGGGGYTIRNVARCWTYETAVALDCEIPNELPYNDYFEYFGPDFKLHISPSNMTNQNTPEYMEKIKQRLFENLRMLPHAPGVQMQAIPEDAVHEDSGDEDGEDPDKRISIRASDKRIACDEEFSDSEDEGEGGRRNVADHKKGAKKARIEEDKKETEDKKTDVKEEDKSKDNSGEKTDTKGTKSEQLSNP
Chain of Macrophage metalloelastase (Homo sapiens) (P39900 106-470 limits assumed): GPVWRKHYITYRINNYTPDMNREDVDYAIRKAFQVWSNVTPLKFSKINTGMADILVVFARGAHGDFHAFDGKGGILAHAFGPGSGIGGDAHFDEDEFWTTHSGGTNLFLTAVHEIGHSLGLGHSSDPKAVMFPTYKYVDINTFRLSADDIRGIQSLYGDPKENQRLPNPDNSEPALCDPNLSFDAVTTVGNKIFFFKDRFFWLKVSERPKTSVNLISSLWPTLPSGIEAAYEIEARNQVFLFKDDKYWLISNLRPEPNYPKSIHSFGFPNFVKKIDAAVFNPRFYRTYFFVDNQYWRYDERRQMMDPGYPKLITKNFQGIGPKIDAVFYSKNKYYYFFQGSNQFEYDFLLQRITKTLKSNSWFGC

As a reminder, the EC50 is the concentration at which the effect is half-maximal. Usually CC50 stands for the concentration giving 50% cytotoxicity. For the compound `O=C(NO)c1sc2ccccc2c1S(=O)(=O)c1ccccc1`, the inhibition result in series [1], in [2], in series [3] and in series [4] was “inactive” in each case. The Activity in series [5] worked out at 75%. Further, in series [6], the selectivity ratio came out at 93. The response in series [7] was half-maximal at 0.61 µM (EC50). Moreover, the inhibition result in series [8] was “Active”. For the same compound, the CC50 at 72 h in [9] came to 57 µM.
